TAAR1 antagonist – human TAAR1 antagonism. Q96RJ0. CHO RD-HGA16 TAAR1, Fluo-8 calcium fluorescence, antagonist. inhibition, % at 3 µM. 360,000 tested, 1.5% active;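 active = inhibition above a per-plate cutoff, the mean inhibition of test compounds on that plate plus 3 SD, cut at about 49% in these data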;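 also: 0% = DMSO plus EC80 beta-PEA response and 100% = DMSO alone without agonist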
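Test system – hTAAR1-expressing CHO RD-HGA16 cells, Gα16-coupled · Reagent – β-PEA at EC80 concentration, post-compound challenge · Compound dosing – 3 µM, single point · Timing – 140 s kinetic read after compound, 140 s after agonist · Detection – Fluo-8 intracellular calcium dye fluorescence, real-time kinetic reads · Control set – DMSO and EC80 PEA controls · Repeats – n of 1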
TAAR1 ag – human TAAR1 agonism; CHO RD-HGA16 TAAR1, Fluo-8 calcium fluorescence; vehicle wells 0%, saturating PEA agonist 100%; 360,000 tested, 0.99% active; AID 624467; Q96RJ0; activation, % at 3 µM;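 active = activation above the mean activation of all test compounds in the run plus 3 SD, cut at about 38% in these data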
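System: CHO-derived RD-HGA16 cells with stable Gα16 and human TAAR1. Times: 17-24 h plating, Fluo-8 75 min 37 °C, 30 min RT. Measured by: calcium-sensitive Fluo-8 signal, excitation 470-495, emission 515-575 nm. Read-out basis: % activation relative to PEA EC100 response. Control set: DMSO and PEA EC100. Repeats: no replicates (n 1).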
Platelet DG rel – modulates dense granule release in human platelets; 300,000 tested, 0.22% active; inhibition, %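 (compounds screened at 7.5 µM in platelet-rich plasma)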; human platelet-rich plasma, SFLLRN dense granule ATP release, luminescence;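 active = mean replicate score, as percent of positive control, at or above 50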
Rce1 inh – yeast Ras-converting enzyme inhibition | yeast membranes, quenched prenylated peptide cleavage fluorescence | calls only | 290,000 tested, 0.27% active;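 active = fall in fluorescence gain of 50% or more versus controls, with final raw signal at or below 3038400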;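 also: plate controls were neutral control wells for no effect and wells lacking membranes for full effect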
VLA-4 inh – inhibition in a human VLA-4 binding assay | P13612 | VLA-4 expressing cells, ligand binding flow cytometry | inhibition, % (about 7 µM as worked out from the volumes in the protocol) | 330,000 tested, 0.2% active; in the data active = inhibition above about 50%
TAAR1 ag confirm – human TAAR1 agonism, confirmed; shares compounds with TAAR1 ag; CHO RD-HGA16 TAAR1, Fluo-8 calcium fluorescence; scaled: DMSO 0%, maximal phenethylamine 100%; activation, % at 3 µM; 2,400 tested, 82% active; AID 651783;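 active = activation above a cutoff set at the run's mean compound activation plus 3 SD, cut at about 39% in these data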
Ga16 nonsel ag – nonselective agonist in parental cells, TAAR1 agonist counter-screen | shares compounds with TAAR1 ag | CHO-Ga16 parental, Fluo-8 calcium fluorescence; normalized to maximal ATP response, DMSO zero | activation, % at 3 µM | 2,400 tested, 50% active | AID 651787;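 active = activation above the run cutoff, the mean activation over all tested wells plus 3 SD, cut at about 12% in these data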;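 also: 0% = DMSO wells and 100% = maximal ATP response on the peak over basal ratio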
TAAR1 desensitize – counter-screen for human TAAR1 agonists: agonists that desensitize TAAR1; AID 651951; inhibition, % at 3 µM; CHO RD-HGA16 hTAAR1, Fluo-8 calcium, beta-PEA response inhibition; 2,400 tested, 46% active; shares compounds with TAAR1 ag;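 active = inhibition above the run cutoff, the mean inhibition of all test compounds plus 3 SD, cut at about 49% in these data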;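 also: beta-PEA stimulus applied at its EC80; loss of beta-PEA calcium signal after compound pretreatment read as receptor desensitization; 0% = DMSO with beta-PEA at EC80 and 100% = DMSO alone without agonist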
Ga16 nonsel ant – counter-screen for TAAR1 agonists: nonselective Ga16 antagonists; shares compounds with TAAR1 ag; CHO-Ga16 ATP-induced calcium, Fluo-8 fluorescence; inhibition, % at 3 µM; 2,400 tested, 39% active; AID 651952;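 active = inhibition above the plate's mean compound inhibition plus 3 SD, computed per plate, cut at about 22% in these data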;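 also: 0% = EC80 ATP with DMSO and 100% = DMSO wells without ATP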
An asterisk follows results filed as active. An excerpt weighted towards active compounds, which were near 2.6% of everything screened.

Results for CCc1c(-c2ccccc2Br)ncn1CCc1ccccc1OC ?
TAAR1 antagonist: 52.8*; TAAR1 ag: 43.9*; TAAR1 ag confirm: 70.1*; Ga16 nonsel ag: 10.5; TAAR1 desensitize: 59.0*; Ga16 nonsel ant: 27.5*

What do the screens show for `COc1ccc(Cc2nc3ccc(C(=O)N(C)CCn4ccnc4)cc3o2)cc1OC`?
TAAR1 antagonist: -9.8; TAAR1 ag: 2.0; Platelet DG rel: 4.7; Rce1 inh: inactive; VLA-4 inh: 7.1

Results for O=C(Nc1ccc(N2CCOCC2)c(Cl)c1)c1ccc(-n2cnnc2)cc1 ?
TAAR1 antagonist: 1.2; TAAR1 ag: 2.2; Platelet DG rel: -13.5; Rce1 inh: inactive; VLA-4 inh: -1.8

How did OCCCNCc1ccc(N(c2ccccc2)c2ccccc2)cc1 do in these assays?
TAAR1 antagonist: -3.1; TAAR1 ag: 45.4*; Platelet DG rel: -4.2; Rce1 inh: inactive; VLA-4 inh: 14.0; TAAR1 ag confirm: 72.8*; Ga16 nonsel ag: 24.7*; TAAR1 desensitize: 27.1; Ga16 nonsel ant: 16.2

How did O=C(NCCC1=CCCCC1)c1[nH]c(C(F)(F)F)nc1-c1ccccc1 do in these assays?
TAAR1 antagonist: 12.2; TAAR1 ag: 6.8

What do the screens show for `CCOc1ccc(-c2c(C(=O)N/N=C/c3ccoc3)nnn2-c2nonc2N)cc1`?
TAAR1 antagonist: -20.2; TAAR1 ag: 91.7*; Platelet DG rel: -0.9; Rce1 inh: inactive; VLA-4 inh: 0.8; TAAR1 ag confirm: 66.1*; Ga16 nonsel ag: 28.9*; TAAR1 desensitize: 6.2; Ga16 nonsel ant: 9.7

How did N#Cc1c(N2CCN(C(=O)c3ccccc3Cl)CC2)nc(-c2ccccc2)c2c1CCCC2 do in these assays?
TAAR1 antagonist: 8.3; TAAR1 ag: -1.2; Platelet DG rel: 0.4; Rce1 inh: inactive; VLA-4 inh: 21.5

What do the screens show for `COc1ccc(S(=O)(=O)NC(=O)C2(C)CCN2C(=O)Cc2ccccc2)cc1OC` (stereo not drawn)?
TAAR1 antagonist: -9.8; TAAR1 ag: -0.1

What do the screens show for `CC1CN(C(NC(=O)c2ccccc2)C(Cl)(Cl)Cl)CC(C)O1` (stereo not drawn)?
TAAR1 antagonist: -9.1; TAAR1 ag: 46.1*; TAAR1 ag confirm: 69.7*; Ga16 nonsel ag: 3.4; TAAR1 desensitize: 6.6; Ga16 nonsel ant: 4.0

How did Cc1cc(N2CCCCC2)nc(NCc2ccccc2)n1 do in these assays?
TAAR1 antagonist: 64.1*; TAAR1 ag: 99.5*; Platelet DG rel: 9.4; Rce1 inh: inactive; VLA-4 inh: -4.8; TAAR1 ag confirm: 73.4*; Ga16 nonsel ag: 38.0*; TAAR1 desensitize: 70.9*; Ga16 nonsel ant: 49.6*

How did O=c1cc(C=NNc2ccccc2)[nH]c(=O)[nH]1 do in these assays?
Ga16 nonsel ag: 3.0; Ga16 nonsel ant: 11.2

How did O=c1c2ccccc2sn1-c1ccc(F)cc1 do in these assays?
TAAR1 antagonist: 22.1; TAAR1 ag: 57.2*; VLA-4 inh: 23.0; TAAR1 ag confirm: 30.4; Ga16 nonsel ag: 31.5*; TAAR1 desensitize: 17.4; Ga16 nonsel ant: 15.1

Results for COc1ccc(NC(=O)N2C[C@H]3CON(C)[C@H]3C[C@H]2c2ccc(N3CCCCC3)cc2)cc1 ?
TAAR1 antagonist: 8.8; TAAR1 ag: 0.9

How did Cn1c(=O)c2c(nc(N3CCc4ccccc4C3)n2Cc2ccc(Br)cc2)n(C)c1=O do in these assays?
TAAR1 antagonist: -16.2; TAAR1 ag: 55.0*; Platelet DG rel: 1.5; Rce1 inh: inactive; VLA-4 inh: 0.7; TAAR1 ag confirm: 61.1*; Ga16 nonsel ag: 6.6; TAAR1 desensitize: 2.8; Ga16 nonsel ant: 2.2

How did O=C(Nc1ccc(N2CCCCC2)cc1)c1ccc(F)cc1 do in these assays?
TAAR1 antagonist: 84.8*; TAAR1 ag: 98.4*; Platelet DG rel: 10.5; Rce1 inh: inactive; VLA-4 inh: -1.3; TAAR1 ag confirm: 53.0*; Ga16 nonsel ag: 12.6*; TAAR1 desensitize: 18.0; Ga16 nonsel ant: 17.7

What do the screens show for `COc1ccc(C(=O)CCN2CCCC(C)C2)cc1` (stereo not drawn)?
TAAR1 antagonist: 15.7; TAAR1 ag: 78.8*; Platelet DG rel: 1.6; Rce1 inh: inactive; VLA-4 inh: -9.7; TAAR1 ag confirm: 76.1*; Ga16 nonsel ag: 1.1; TAAR1 desensitize: 18.5; Ga16 nonsel ant: 2.1

How did CCCNC(=O)C1(C)CCN(C(=O)c2c(Cl)cccc2Cl)C1 (stereo not drawn) do in these assays?
TAAR1 antagonist: -9.4; TAAR1 ag: 0.9

How did COc1ccc2ccccc2c1-c1sc(Nc2ccccc2)n[n+]1-c1ccc(F)cc1 do in these assays?
TAAR1 antagonist: -11.7; TAAR1 ag: 64.0*; Platelet DG rel: -1.1; Rce1 inh: inactive; VLA-4 inh: 5.4; TAAR1 ag confirm: 51.8*; Ga16 nonsel ag: 25.4*; TAAR1 desensitize: 46.1; Ga16 nonsel ant: 37.0*

What do the screens show for `N#Cc1nc(-c2ccco2)oc1N1CCc2ccccc2C1`?
TAAR1 antagonist: -1.0; TAAR1 ag: 72.7*; Platelet DG rel: 3.3; Rce1 inh: inactive; VLA-4 inh: 4.4; TAAR1 ag confirm: 45.3*; Ga16 nonsel ag: 2.5; TAAR1 desensitize: 5.8; Ga16 nonsel ant: 5.2

Results for CCC(C)c1ccc(NC(=S)NC2CCN(Cc3ccccc3)CC2)cc1 (stereo not drawn) ?
TAAR1 antagonist: 1.1; TAAR1 ag: 57.9*; Platelet DG rel: 7.3; Rce1 inh: inactive; VLA-4 inh: -4.2; TAAR1 ag confirm: 45.0*; Ga16 nonsel ag: 19.1*; TAAR1 desensitize: 38.9; Ga16 nonsel ant: 26.8*

Results for O=C(N[C@@H](Cc1cccnc1)C(=O)N1CCC[C@H]1C(=O)NCCc1ccccc1Cl)c1ccc(Cl)c(Cl)c1 ?
TAAR1 antagonist: 91.4*; TAAR1 ag: 70.8*; TAAR1 ag confirm: 83.9*; Ga16 nonsel ag: 4.7; TAAR1 desensitize: 102.8*; Ga16 nonsel ant: 21.1

What do the screens show for `CC(=O)Nc1ccc(/C(C)=N/Nc2nc(N3CCOCC3)nc(N3CCOCC3)n2)cc1`?
TAAR1 antagonist: -3.8; TAAR1 ag: 1.6; Platelet DG rel: 6.4; Rce1 inh: inactive; VLA-4 inh: -9.0

Results for Cc1nnn(-c2nonc2N)c1C(=O)NNC(=O)c1ccc(Cl)c(Cl)c1 ?
TAAR1 antagonist: 9.5; TAAR1 ag: 54.8*; Platelet DG rel: -12.9; Rce1 inh: inactive; VLA-4 inh: 6.2; TAAR1 ag confirm: 72.2*; Ga16 nonsel ag: 6.0; TAAR1 desensitize: 21.4; Ga16 nonsel ant: 8.3

Assay outcomes deposited in PubChem BioAssay by several laboratories.
